Assay results: ChEMBL document CHEMBL4715779, “In vivo effective dibenzo[b,d]furan-1-yl-thiazoles as novel PDE-4 inhibitors” (Bioorg Med Chem, 2016)
One block for each compound: values may come before it.

How the values were obtained:
Rattus norvegicus [1] = assay: Antiinflammatory activity in Wistar rat model of LPS-induced uveitis assessed as reduction in infiltrating cells in aqueous humor at 1 mg/kg, po administered 24 hrs after LPS stimulation and measured after 1 hr by hemocytometry relative to control; format: functional
Rattus norvegicus [2] = assay: Antiinflammatory activity in Sprague-Dawley rat model of LPS-induced COPD and asthma assessed as reduction in total cell count in BALF at 0.1 mg/kg, po administered 30 mins before LPS stimulation and measured after 6 hrs relative to control; format: functional; conditions: time 6.5 hrs
Rattus norvegicus [3] = assay: Antiinflammatory activity in Sprague-Dawley rat model of LPS-induced COPD and asthma assessed as reduction in total cell count in BALF at 3 mg/kg, po administered 30 mins before LPS stimulation and measured after 6 hrs relative to control; format: functional; conditions: time 6.5 hrs
PBMC [4] = assay: Inhibition of PDE-4 in human PBMC assessed as LPS-induced TNFalpha production at 100 nM incubated for 15 mins followed by LPS stimulation and measured after 18 hrs by ELISA relative to control; conditions: time 1095.0 min
In short: (§1)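 PBMC isolated from healthy volunteers' blood in cell preparation tubes, suspended in RPMI; 0.5 million cells/well pre-incubated with compound 15 min at 37 °C, then stimulated with E. coli LPS (B4) 1 µg/mL for 18 h at 37 °C, 5% CO2; medium TNF-α measured by ELISA.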

[5] = Oral bioavailability in Wistar rat at 10 mg/kg; format: ADME, organism-based; conditions: in vivo
[6] = Volume of distribution in Wistar rat at 5 mg/kg, iv; format: ADME, organism-based; conditions: in vivo
Mus musculus [7] = assay: Antiinflammatory activity in Swiss albino mouse model of LPS-induced sepsis assessed as reduction in TNFalpha production at 0.3 mg/kg, po administered 30 mins before LPS stimulation and measured after 90 min by ELISA relative to control; format: functional; conditions: 2 h, time 120 min
In short: (§2)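 Female Swiss albino mice fasted 20 h with water, dosed orally in 0.5% Tween 80/0.25% CMC sodium; vehicle-only controls. 500 µg E. coli LPS (B4) in PBS i.p. 30 min later; retro-orbital bleed 90 min post-LPS, blood held overnight at 4 °C, serum TNF-α by mouse ELISA; % inhibition.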

[8] = molecular target: T1, 3',5'-cyclic-AMP phosphodiesterase 4B (Homo sapiens, UniProt Q07343); assay: Inhibition of human PDE4B using [3H]cAMP as substrate at 100 nM incubated for 5 mins followed by substrate addition and measured after 10 mins by scintillation proximity assay relative to control; conditions: time 15.0 min
T1 sequence (Q07343 whole entry): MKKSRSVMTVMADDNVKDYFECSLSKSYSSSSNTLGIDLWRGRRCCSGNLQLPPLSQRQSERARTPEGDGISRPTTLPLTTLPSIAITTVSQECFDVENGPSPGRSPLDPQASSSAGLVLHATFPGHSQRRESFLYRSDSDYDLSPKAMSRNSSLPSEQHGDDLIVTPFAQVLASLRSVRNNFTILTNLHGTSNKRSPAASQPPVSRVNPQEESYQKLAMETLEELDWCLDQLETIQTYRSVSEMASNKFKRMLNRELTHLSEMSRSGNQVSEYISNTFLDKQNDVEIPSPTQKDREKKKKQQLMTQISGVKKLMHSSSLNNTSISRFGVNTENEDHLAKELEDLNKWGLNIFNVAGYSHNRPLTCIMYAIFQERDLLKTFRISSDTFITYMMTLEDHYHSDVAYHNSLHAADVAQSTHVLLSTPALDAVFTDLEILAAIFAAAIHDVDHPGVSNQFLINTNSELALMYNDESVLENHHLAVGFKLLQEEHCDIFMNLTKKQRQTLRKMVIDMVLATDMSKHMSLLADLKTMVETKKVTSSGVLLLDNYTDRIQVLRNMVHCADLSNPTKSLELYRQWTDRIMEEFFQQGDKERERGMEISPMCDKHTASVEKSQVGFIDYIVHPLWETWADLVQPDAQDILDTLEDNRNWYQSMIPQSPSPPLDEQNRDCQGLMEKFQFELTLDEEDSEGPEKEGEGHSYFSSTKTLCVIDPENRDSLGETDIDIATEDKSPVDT
In short: (§3)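 Purified human PDE-4B2 in 50 mM Tris pH 7.4, 8.3 mM Mg2+, 1% DMSO final, enzyme converting 10–20% of substrate; 5 min pre-incubation at 37 °C, then 0.5 µM cAMP with ~50,000 cpm [3H]-cAMP for 10 min; stopped with yttrium silicate SPA beads containing 18 mM ZnSO4, read after >30 min settling. Background = no enzyme; IC50 from 8–10-point 4-parameter fit.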

[9] = Half life in Wistar rat at 5 mg/kg, iv; format: ADME, organism-based; conditions: in vivo
[10] = Genotoxicity in Salmonella typhimurium TA100 in presence of rat liver S9 fraction at 0.039 to 5 mg by Ames test; format: toxicity, subcellular, Salmonella enterica subsp. enterica serovar Typhimurium; conditions: dose 0.039-5 mg
In short: (§4)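 Ames reverse mutation test in S. typhimurium TA98 and TA100 with rat liver S9 activation, doses 0.039–5 mg/plate (eight levels); mutagenicity and cytotoxicity scored.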

Rattus norvegicus [11] = assay: Antiinflammatory activity in Sprague-Dawley rat model of LPS-induced COPD and asthma assessed as reduction in total cell count in BALF at 30 mg/kg, po administered 30 mins before LPS stimulation and measured after 6 hrs relative to control; format: functional; conditions: time 6.5 hrs
[12] = Half life in Wistar rat at 10 mg/kg, po; format: ADME, organism-based; conditions: in vivo
[13] = molecular target: T1, 3',5'-cyclic-AMP phosphodiesterase 4B; assay: Inhibition of human PDE4B using [3H]cAMP as substrate incubated for 5 mins followed by substrate addition and measured after 10 mins by scintillation proximity assay; in short: as §3
Rattus norvegicus [14] = assay: Antiinflammatory activity in Wistar rat model of LPS-induced uveitis assessed as reduction in infiltrating cells in aqueous humor at 0.1 mg/kg, po administered 24 hrs after LPS stimulation and measured after 1 hr by hemocytometry relative to control; format: functional
[15] = Clearance in Wistar rat at 5 mg/kg, iv; format: ADME, organism-based; conditions: in vivo
Mus musculus [16] = assay: Antiinflammatory activity in Swiss albino mouse model of LPS-induced sepsis assessed as reduction in TNFalpha production at 1 mg/kg, po administered 30 mins before LPS stimulation and measured after 90 min by ELISA relative to control; format: functional; conditions: 2 h, time 120 min; in short: as §2
Rattus norvegicus [17] = assay: Antiinflammatory activity in Sprague-Dawley rat model of LPS-induced COPD and asthma assessed as reduction in neutrophil influx in BALF at 10 mg/kg, po administered 30 mins before LPS stimulation and measured after 6 hrs relative to control; format: functional; conditions: time 6.5 hrs
[18] = Genotoxicity in Salmonella typhimurium TA98 in presence of rat liver S9 fraction at 0.039 to 5 mg by Ames test; format: toxicity, subcellular, Salmonella enterica subsp. enterica serovar Typhimurium; conditions: dose 0.039-5 mg; in short: as §4
Rattus norvegicus [19] = assay: Antiinflammatory activity in Wistar rat model of LPS-induced uveitis assessed as reduction in infiltrating cells in aqueous humor at 0.5 mg/kg, po administered 24 hrs after LPS stimulation and measured after 1 hr by hemocytometry relative to control; format: functional
Rattus norvegicus [20] = assay: Antiinflammatory activity in Sprague-Dawley rat model of LPS-induced COPD and asthma assessed as reduction in total cell count in BALF at 0.3 mg/kg, po administered 30 mins before LPS stimulation and measured after 6 hrs relative to control; format: functional; conditions: time 6.5 hrs
Rattus norvegicus [21] = assay: Antiinflammatory activity in Wistar rat model of LPS-induced uveitis assessed as reduction in infiltrating cells in aqueous humor at 3 mg/kg, po administered 24 hrs after LPS stimulation and measured after 1 hr by hemocytometry relative to control; format: functional
[22] = Inhibition of PDE-4 in human PBMC assessed as LPS-induced TNFalpha production incubated for 15 mins followed by LPS stimulation and measured after 18 hrs by ELISA relative to control; in short: as §1
[23] = Cmax in Wistar rat at 10 mg/kg, po; format: ADME, organism-based; set-up: route oral, dose 10 mg/kg; conditions: in vivo
[24] = AUClast in Wistar rat at 10 mg/kg, po; format: ADME, organism-based; set-up: dose 10 mg/kg; conditions: in vivo
PBMC [25] = assay: Inhibition of PDE-4 in human PBMC assessed as LPS-induced TNFalpha production at 1000 nM incubated for 15 mins followed by LPS stimulation and measured after 18 hrs by ELISA relative to control; conditions: time 1095.0 min; in short: as §1
[26] = Initial concentration in Wistar rat at 5 mg/kg, iv; format: ADME, organism-based; conditions: in vivo
Rattus norvegicus [27] = assay: Antiinflammatory activity in Sprague-Dawley rat model of LPS-induced COPD and asthma assessed as reduction in total cell count in BALF at 10 mg/kg, po administered 30 mins before LPS stimulation and measured after 6 hrs relative to control; format: functional; conditions: time 6.5 hrs
Mus musculus [28] = assay: Antiinflammatory activity in Swiss albino mouse model of LPS-induced sepsis assessed as reduction in TNFalpha production at 3 mg/kg, po administered 30 mins before LPS stimulation and measured after 90 min by ELISA relative to control; format: functional; conditions: 2 h, time 120 min; in short: as §2
Rattus norvegicus [29] = assay: Antiinflammatory activity in Sprague-Dawley rat model of LPS-induced COPD and asthma assessed as reduction in total cell count in BALF at 1 mg/kg, po administered 30 mins before LPS stimulation and measured after 6 hrs relative to control; format: functional; conditions: time 6.5 hrs
[30] = AUClast in Wistar rat at 5 mg/kg, iv; format: ADME, organism-based; set-up: dose 5 mg/kg; conditions: in vivo
[31] = Tmax in Wistar rat at 10 mg/kg, po; format: ADME, organism-based; conditions: in vivo
Rattus norvegicus [32] = assay: Antiinflammatory activity in Wistar rat model of LPS-induced uveitis assessed as reduction in infiltrating cells in aqueous humor at 10 ug/10ul/eye administered 24 hrs after LPS stimulation and measured after 1 hr by hemocytometry relative to control; format: functional; conditions: dose 10 µg

- bioavailability [5]: 42%
- Vd [6]: 1 L/kg
- inhibition [8]: 65.3%
- half-life [9]: 1.9 h
- half-life [12]: 5 h
- IC50 [13]: 63.5 nM
- clearance [15]: 6.67 mL/min/kg
- IC50 [22]: 31 nM
- Cmax [23]: 1400 ng/mL
- AUC(0-t) [24]: 11500 ng·h/mL
- C0 [26]: 4000 ng/mL
- AUC(0-t) [30]: 13700 ng·h/mL
- Tmax [31]: 4.8 h
Compound: O=C(NC1CCC(O)CC1)c1csc(-c2ccc(OC(F)F)c3oc4ccccc4c23)n1 (configuration not stated)
- inhibition in vivo at 1 mg/kg (Rattus norvegicus [1]): 90.3%
- inhibition in vivo at 0.1 mg/kg (Rattus norvegicus [2]): 52.8%
- inhibition in vivo at 3 mg/kg (Rattus norvegicus [3]): 70.9%
- inhibition (PBMC [4]): 77.7%
- inhibition in vivo at 0.3 mg/kg (Mus musculus [7]): 16.4%
- Activity [10]: Non-Toxic
- inhibition in vivo at 30 mg/kg (Rattus norvegicus [11]): 78.7%
- inhibition in vivo at 0.1 mg/kg (Rattus norvegicus [14]): 43.6%
- inhibition in vivo at 1 mg/kg (Mus musculus [16]): 34.2%
- inhibition in vivo at 10 mg/kg (Rattus norvegicus [17]): 58%
- Activity [18]: Non-Toxic
- inhibition in vivo at 0.5 mg/kg (Rattus norvegicus [19]): 54.4%
- inhibition in vivo at 0.3 mg/kg (Rattus norvegicus [20]): 34.6%
- inhibition in vivo at 3 mg/kg (Rattus norvegicus [21]): 96.9%
- inhibition (PBMC [25]): 93.8%
- inhibition in vivo at 10 mg/kg (Rattus norvegicus [27]): 75.2%
- inhibition in vivo at 3 mg/kg (Mus musculus [28]): 82.2%
- inhibition in vivo at 1 mg/kg (Rattus norvegicus [29]): 60.7%

Compound: C[C@@H]1C[C@H]2[C@@H]3CCC4=CC(=O)C=C[C@]4(C)[C@@]3(F)[C@@H](O)C[C@]2(C)[C@@]1(O)C(=O)CO [DEXAMETHASONE]
- inhibition (INH) (Rattus norvegicus [32]): 79.1%
